Source: ChEMBL document CHEMBL5344432, “Identification of a Dual Autophagy and REV-ERB Inhibitor with in Vivo Anticancer Efficacy” (J Med Chem, 2024)
The source made the active and inactive calls. The calls are words filed in the database; no cut-off is given here.

Legend:
[1] = Metabolic stability in dog liver microsomes assessed as half life preincubated for 15 mins followed by NADPH addition and measured after 1 to 2 hrs by LC-MS/MS analysis; assay type: ADME, Canis lupus familiaris, Microsome; conditions: liver microsomes, time 75-135 min
Procedure, shortened: (§1)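 Microsomal stability assessed in mouse, human, rat or dog liver microsomes with NADPH cofactor. Half-life and percent parent remaining at 60 and 120 min reported. Mean of at least two independent experiments, each in two technical replicates.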

[2] = Cmax in CD1 mouse at 10 mg/kg, ip measured upto 24 hrs; assay type: ADME, organism-based; parameters: dose 10 mg/kg, time < 24 hrs, route ip; conditions: in vivo
Procedure, shortened: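 Female CD1 mice given a single 10 mg/kg ip dose. Plasma concentration–time profile analyzed by noncompartmental analysis for half-life and volume of distribution. A two-compartment model was also fitted.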

[3] = tested on: HT-29; test: Cytotoxicity against human HT-29 cells; assay type: functional
Procedure, shortened: (§2)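 Human cancer lines (A375, MDA-MB-231, OMM-1, UPMM-2, CAPAN-2, HepG2, HT-29, HCT116) treated up to 30 μM. CC50 derived from concentration–response viability plots. Mean ± SEM, n ≥ 6. Two-tailed unpaired t test used between compounds.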

[4] = Tolerability in CD1 mouse assessed as appearance of arched backs at 138 micromol/kg, ip; assay type: toxicity; conditions: in vivo, dose 138 µmol/kg
Procedure, shortened: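 Female CD1 mice given daily ip injections at 138 μmol/kg (62 mg/kg). Animals observed for arched backs and lethargy.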

[5] = Metabolic stability in human liver microsomes assessed as parent compound remaining preincubated for 15 mins followed by NADPH addition and measured after 2 hrs by LC-MS/MS analysis; assay type: ADME, Microsome; conditions: time 135 min, read-out: Stability; procedure, shortened: as §1
[6] = Metabolic stability in mouse liver microsomes assessed as half life preincubated for 15 mins followed by NADPH addition and measured after 1 to 2 hrs by LC-MS/MS analysis; assay type: ADME, Microsome; conditions: liver microsomes, time 75-135 min; procedure, shortened: as §1
[7] = Metabolic stability in mouse liver microsomes assessed as half life preincubated for 15 mins followed by UDPGA addition and measured after 2 hrs by LC-MS/MS analysis; assay type: ADME, Microsome; conditions: time 135 min
Procedure, shortened: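 Mouse and human liver microsomes incubated with UDPGA cofactor. Half-life and percent parent remaining at 120 min reported. Mean of at least two independent experiments, each in two technical replicates.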

[8] = Metabolic stability in mouse liver microsomes assessed as parent compound remaining preincubated for 15 mins followed by NADPH addition and measured after 1 hr by LC-MS/MS analysis; assay type: ADME, Microsome; conditions: time 75 min, read-out: Stability; procedure, shortened: as §1
[9] = Tolerability in CD1 mouse assessed as reduction in body weight at 138 micromol/kg, ip measured after 2 days; assay type: toxicity, organism-based; conditions: in vivo, 48 h, dose 138 µmol/kg, time 2 day
Procedure, shortened: (§3)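 Body weight tracked in female CD1 mice under three regimens: 138 μmol/kg (62 mg/kg) ip daily, assessed after 2 days; 138 μmol/kg every other day over 8 days; 69 μmol/kg (31 mg/kg) daily over 8 days.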

[10] = Tolerability in CD1 mouse assessed as reduction in body weight at 69 micromol/kg, ip administered every daily for 8 days; assay type: toxicity, organism-based; conditions: in vivo, 192 h, dose 69 µmol/kg, time 8 day; procedure, shortened: as §3
[11] = Metabolic stability in human liver microsomes assessed as half life preincubated for 15 mins followed by NADPH addition and measured after 1 to 2 hrs by LC-MS/MS analysis; assay type: ADME, Microsome; conditions: liver microsomes, time 75-135 min; procedure, shortened: as §1
[12] = Metabolic stability in human liver microsomes assessed as parent compound remaining preincubated for 15 mins followed by NADPH addition and measured after 1 hr by LC-MS/MS analysis; assay type: ADME, Microsome; conditions: time 75 min, read-out: Stability; procedure, shortened: as §1
[13] = Tolerability in CD1 mouse assessed as reduction in body weight at 138 micromol/kg, ip administered every other day for 8 days; assay type: toxicity, organism-based; conditions: in vivo, 192 h, dose 138 µmol/kg, time 8 day; procedure, shortened: as §3
[14] = tested on: BT-474; test: Inhibition of REV-ERBbeta in REV-ERBbeta knockout human BT-474 cells assessed as induction of BMAL1 expression at 5 uM after 24 hrs by qRT-PCR analysis; assay type: cell-based
[15] = Metabolic stability in mouse liver microsomes assessed as half-life preincubated for 15 mins followed by UDPGA addition and measured after 2 hrs by LC-MS/MS analysis
[16] = tested on: A-375; test: Cytotoxicity against human A-375 cells; assay type: functional; procedure, shortened: as §2
[17] = tested on: A-375; test: Antitumor activity against human A-375 cells xenografted in NMRI-Foxn1nu mouse assessed as reduction in tumor weight at 30 mg/kg, ip administered as 3 days on and 2 days off schedule and measured after 15 days; assay type: functional; parameters: scale not given: the % may be the effect or the level left; conditions: time 15 day
Procedure, shortened: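 Female NMRI-Foxn1nu mice with subcutaneous A375 flank tumors, grouped by matched tumor volume. Dosing: 30 mg/kg ip or saline, 3 days daily then 2 days off. Tumors measured by digital caliper until day 15. Excised tumors then sized as (W × D × L)/2 and weighed. n = 8; Mann–Whitney two-tailed test for the excised endpoints.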

[18] = tested on: A375 (human); test: Inhibition of autophagy in human A375 cells expressing EGFP-LC3B assessed as increase in SQSTM1 protein level at 2.5 uM after 24 hrs by immunoblotting analysis
[19] = tested on: A-375; test: Antitumor activity against human A-375 cells xenografted in NMRI-Foxn1nu mouse assessed as effect on autophagy by measuring increase in GFP-LC3-II expression at 30 mg/kg, ip administered for 2 days by immunoblotting analysis; assay type: functional, organism-based; conditions: time 2.0 day
Procedure, shortened: (§4)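 Female NMRI-Foxn1nu mice bearing flank subcutaneous xenografts of GFP-LC3 reporter A375 cells, matched for tumor size, given 30 mg/kg ip or saline for 2 days. Euthanized 48 h after first injection. Tumor lysates immunoblotted with anti-LC3B for GFP-LC3-I and GFP-LC3-II. n = 3; unpaired two-tailed t test versus saline.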

[20] = tested on: A375 (human); test: Inhibition of autophagy in human A375 cells expressing EGFP-LC3B assessed as increase in LC3-II protein level at 2.5 uM after 24 hrs by immunoblotting analysis
[21] = Cytotoxicity against HMECs; assay type: toxicity, cell-based, HMEC; conditions: human, HMEC cells
Procedure, shortened: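 BT-474 breast cancer cells and nontumorigenic HMECs treated 48 h with concentrations up to 30 μM. CC50 derived from concentration–response viability plots. Values >30 μM assigned when viability fell by less than 50% of vehicle at 30 μM. Mean ± SEM, n ≥ 3.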

[22] = tested on: BT-474; test: Induction of apoptosis in human BT-474 cells assessed as increase in caspase activity after 24 hrs; assay type: functional, cell-based; conditions: dose 2.5-10 µM
Procedure, shortened: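 BT-474 cells treated at a range of concentrations. Apoptosis read out as caspase activity and as cleaved PARP protein by immunoblot.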

[23] = tested on: A-375; test: Antitumor activity against human A-375 cells xenografted in NMRI-Foxn1nu mouse assessed as effect on autophagy by measuring increase in LC3-II/LC3-I ratio expression at 30 mg/kg, ip administered for 2 days by immunoblotting analysis; assay type: functional, organism-based; conditions: time 2.0 day; procedure, shortened: as §4
[24] = Metabolic stability in rat liver microsomes assessed as parent compound remaining preincubated for 15 mins followed by NADPH addition and measured after 1 to 2 hrs by LC-MS/MS analysis; assay type: ADME, Microsome; conditions: time 75-135 min; procedure, shortened: as §1
[25] = Metabolic stability in mouse liver microsomes assessed as parent compound remaining preincubated for 15 mins followed by NADPH addition and measured after 2 hrs by LC-MS/MS analysis; assay type: ADME, Microsome; conditions: time 135 min, read-out: Stability; procedure, shortened: as §1

SMILES: Fc1ccc(C2(NCc3ccc(F)c(CC4CCNCC4)c3)CCCC2)cc1
- half-life [1]: > 1 h
- Cmax [2]: 280.23 ng/mL
- CC50 [3]: 4.74 µM
- Activity [4]: Non-Toxic
- remaining at 2 h [5]: 68%
- half-life [6]: > 2 h
- half-life [7]: > 2 h
- remaining at 1 h [8]: 84%
- Activity [9]: Toxic
- Activity [10]: Toxic
- half-life [11]: > 2 h
- remaining at 1 h [12]: 81%
- Activity [13]: Toxic
- inhibition [14]: inactive
- t1/2 at 2 h [15]: > 2 h
- CC50 [16]: 2.56 µM
- Activity [17]: 56%
- inhibition [18]: Active
- Activity [19]: Active
- inhibition [20]: Active
- CC50 [21]: > 30 µM
- Activity [22]: Dose-Dependent Effect
- Activity [23]: Active
- Stability [24]: 98%
- remaining at 2 h [25]: 72%
